Reference: ChEMBL document CHEMBL5236592, “Induction of Ferroptosis in Glioblastoma and Ovarian Cancers by a New Pyrrole Tubulin Assembly Inhibitor” (J Med Chem, 2022)
Activity calls are given as the source filed them. The rule behind the calls is not given here.

Key:
U-87MG ATCC [1] = test: Induction of ferroptosis-mediated antitumor activity against human U-87 MG cells xenografted in BALB/C nu/nu mouse assessed as increase in malondialdehyde level in tumor at 25 mg/kg, ip administered every 2 days for 40 days by biochemical analysis; type: functional, organism-based; conditions: time 40.0 day
How it was run: (§1)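 U-87 MG or SKOV-3 sc xenografts (1 × 10^8 cells/mL) in female BALB/c nu/nu mice, 4 per group. Given 25 mg/kg ip in 100 μL every 2 days, or saline. Tumors harvested on day 40 and assayed for LPO, MDA, lactic acid, total glutathione (GSH + GSSG), ATP and Fe2+.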

Mus musculus [2] = test: Upregulation of Gpx4 mRNA expression in tumor of BALB/C nu/nu mouse xenografted with human SK-OV-3 cells at 25 mg/kg, ip administered every 2 days for 40 days by qPCR analysis; type: functional, organism-based; conditions: time 40.0 day
How it was run: (§2)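 Female BALB/c nu/nu mice, 10 weeks old, 4 per group. Inoculated s.c. with 1 × 10^8 cells/mL of log-phase U-87 MG or SKOV-3 cells. Dosed i.p. with 100 μL at 25 mg/kg every 2 days; controls got 100 μL saline. Tumors harvested on day 40. RNA extracted from about 20 mg of tissue. qPCR panel of 69 genes, 40 cycles (94 °C 20 s, 60 °C 34 s). Analysed by 2–ΔΔCt; fold ≥1.5 taken as increased.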

Mus musculus [3] = test: Upregulation of Cbs mRNA expression in tumor of BALB/C nu/nu mouse xenografted with human SK-OV-3 cells at 25 mg/kg, ip administered every 2 days for 40 days by qPCR analysis; type: functional, organism-based; conditions: time 40.0 day
How it was run: (§3)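 Female BALB/c nu/nu mice bearing sc U-87 MG or SKOV-3 xenografts were dosed ip at 25 mg/kg (100 μL) every 2 days, or given saline, and tumors were taken at day 40. RNA was extracted from about 20 mg of tissue. qPCR ran 40 cycles (95 °C 15 min; 94 °C 20 s; 60 °C 34 s) on a 69-gene panel. Fold change was by 2^–ΔΔCt, with ≥1.5 counted as increased.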

Mus musculus [4] = test: Upregulation of Fancd2 mRNA expression in tumor of BALB/C nu/nu mouse xenografted with human U-87 MG cells at 25 mg/kg, ip administered every 2 days for 40 days by qPCR analysis; type: functional, organism-based; conditions: time 40.0 day; how it was run: as §3
[5] = Selectivity index, ratio of IC50 for cytotoxicity against human U-87 MG cells to IC50 for cytotoxicity against human OVCAR-3 cells; type: toxicity, cell-based; conditions: U-87 MG cells versus OVCAR-3 cells, read-out: Ratio IC50
SK-OV-3 [6] = test: Induction of ferroptosis-mediated antitumor activity against human SK-OV-3 cells xenografted in BALB/C nu/nu mouse assessed as reduction in FTH1 protein expression in tumor at 25 mg/kg, ip administered every 2 days for 40 days by immunofluoresence staining based assay; type: functional, organism-based; conditions: time 40.0 day
How it was run: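 Xenografts of U-87 MG or SKOV-3 (1 × 10^8 cells/mL, sc) in female BALB/c nu/nu mice, 4 per group. Treated ip at 25 mg/kg in 100 μL every 2 days versus saline, tumors collected at day 40. Paraffin sections (6 μm) were blocked at 37 °C for 30 min, then incubated with rabbit anti-GPX4 or anti-FTH1 and then Alexa Fluor 488 anti-rabbit, each for 45 min at 37 °C.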

Mus musculus [7] = test: Upregulation of ENDOG mRNA expression in tumor of BALB/C nu/nu mouse xenografted with human U-87 MG cells at 25 mg/kg, ip administered every 2 days for 40 days by qPCR analysis; type: functional, organism-based; conditions: time 40.0 day; how it was run: as §3
SK-OV-3 [8] = test: Induction of ferroptosis-mediated antitumor activity against human SK-OV-3 cells xenografted in BALB/C nu/nu mouse assessed as reduction in ATP level in tumor at 25 mg/kg, ip administered every 2 days for 40 days by biochemical analysis; type: functional, organism-based; conditions: time 40.0 day; how it was run: as §1
Mus musculus [9] = test: Upregulation of Rpl8 mRNA expression in tumor of BALB/C nu/nu mouse xenografted with human SK-OV-3 cells at 25 mg/kg, ip administered every 2 days for 40 days by qPCR analysis; type: functional, organism-based; conditions: time 40.0 day; how it was run: as §2
Mus musculus [10] = test: Upregulation of Nf22l2 mRNA expression in tumor of BALB/C nu/nu mouse xenografted with human SK-OV-3 cells at 25 mg/kg, ip administered every 2 days for 40 days by qPCR analysis; type: functional, organism-based; conditions: time 40.0 day; how it was run: as §2
Mus musculus [11] = test: Upregulation of Akr1c3 mRNA expression in tumor of BALB/C nu/nu mouse xenografted with human U-87 MG cells at 25 mg/kg, ip administered every 2 days for 40 days by qPCR analysis; type: functional, organism-based; conditions: time 40.0 day; how it was run: as §3
U-87MG ATCC [12] = test: Induction of ferroptosis-mediated antitumor activity against human U-87 MG cells xenografted in BALB/C nu/nu mouse assessed as reduction in ATP level in tumor at 25 mg/kg, ip administered every 2 days for 40 days by biochemical analysis; type: functional, organism-based; conditions: time 40.0 day; how it was run: as §1
Mus musculus [13] = test: Upregulation of Cs mRNA expression in tumor of BALB/C nu/nu mouse xenografted with human U-87 MG cells at 25 mg/kg, ip administered every 2 days for 40 days by qPCR analysis; type: functional, organism-based; conditions: time 40.0 day; how it was run: as §3
T-cell line = test: Cytotoxicity against human primary T-lymphocytes assessed as reduction in cell viability at 1 to 2.5 uM incubated for 48 to 72 hrs by Annexin V- APC/PI staining based flow cytometry analysis; type: toxicity; conditions: dose lower 1 µM, time lower 48 hrs, dose upper 2.5 µM, time upper 72 hrs
How it was run: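 T lymphocytes negatively selected from healthy-donor PBMCs isolated by density gradient. Cultured at 1.5 × 10^6/mL with 0.1, 1.0 or 2.5 μM compound, DMSO vehicle or untreated, for 48 or 72 h. Stained with annexin V-APC and propidium iodide; early and late apoptotic fractions counted by flow cytometry.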

Mus musculus [14] = test: Upregulation of Slc7a11 mRNA expression in tumor of BALB/C nu/nu mouse xenografted with human SK-OV-3 cells at 25 mg/kg, ip administered every 2 days for 40 days by qPCR analysis; type: functional, organism-based; conditions: time 40.0 day; how it was run: as §2
Mus musculus [15] = test: Upregulation of Acsf2 mRNA expression in tumor of BALB/C nu/nu mouse xenografted with human U-87 MG cells at 25 mg/kg, ip administered every 2 days for 40 days by qPCR analysis; type: functional, organism-based; conditions: time 40.0 day; how it was run: as §3
Mus musculus [16] = test: Upregulation of Lpcat3 mRNA expression in tumor of BALB/C nu/nu mouse xenografted with human U-87 MG cells at 25 mg/kg, ip administered every 2 days for 40 days by qPCR analysis; type: functional, organism-based; conditions: time 40.0 day; how it was run: as §2
Mus musculus [17] = test: Upregulation of Nrf2 mRNA expression in tumor of BALB/C nu/nu mouse xenografted with human U-87 MG cells at 25 mg/kg, ip administered every 2 days for 40 days by qPCR analysis; type: functional, organism-based; conditions: time 40.0 day; how it was run: as §2
Mus musculus [18] = test: Upregulation of Hspb5 mRNA expression in tumor of BALB/C nu/nu mouse xenografted with human U-87 MG cells at 25 mg/kg, ip administered every 2 days for 40 days by qPCR analysis; type: functional, organism-based; conditions: time 40.0 day; how it was run: as §2
Mus musculus [19] = test: Upregulation of Hspb5 mRNA expression in tumor of BALB/C nu/nu mouse xenografted with human SK-OV-3 cells at 25 mg/kg, ip administered every 2 days for 40 days by qPCR analysis; type: functional, organism-based; conditions: time 40.0 day; how it was run: as §2

For COc1cc(C(=O)c2cn(-c3ncccn3)cc2-c2ccco2)cc(OC)c1OC, the Activity (U-87MG ATCC [1]) was “Active”, the Activity (Mus musculus [2]) was “Active” and the Activity (Mus musculus [3]) was “Active”. For the same compound, the Activity (Mus musculus [4]) was “Active”, the selectivity ratio [5] was 3.5 and the Activity (SK-OV-3 [6]) was “Active”. For the same compound, the Activity (Mus musculus [7]) was “Active”, the Activity (SK-OV-3 [8]) was “Active” and the Activity (Mus musculus [9]) was “Active”. For the same compound, the Activity (Mus musculus [10]) was “Active”, the Activity (Mus musculus [11]) was “Active” and the Activity (U-87MG ATCC [12]) was “Active”. For the same compound, the Activity (Mus musculus [13]) was “Active”, the Activity (T-cell line) was “Toxic” and the Activity (Mus musculus [14]) was “Active”. The Activity (Mus musculus [15]) was “Active”, the Activity (Mus musculus [16]) was “Active” and the Activity (Mus musculus [17]) was “Active”. For the same compound, the Activity (Mus musculus [18]) was “Active” and the Activity (Mus musculus [19]) was “Active”.
